Compound activity deposited in PubChem BioAssay by several laboratories.
Most compounds without a hit are left out; they make up all but 5.4% or so of the library.
T cruzi repl = inhibitors of intracellular T. cruzi growth, primary screen, luminescence, NIH3T3 host cells | T. cruzi beta-gal in NIH3T3, 90 h | actives 1.4% (n = 300,000) | AID 1885, 2009 | inhibition, % (test concentration not listed);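 active = mean inhibition across valid replicates above about 55%, limit read from the data; inconclusive = mean below that limit but half or more replicates reach it; inactive = mean below it, under half of replicates reach it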;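 also: signal also drops with host cell toxicity which is not excluded here; higher percent means less beta-gal luminescence so fewer parasites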
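System: mouse NIH/3T3 fibroblasts infected with β-gal-expressing T. cruzi Tulahuen C4 / Input: NIH/3T3 cells, 5,000 per well / Buffer or medium: Low-serum DMEM with 2% FBS / Probe or stimulus: 5000 reporter trypomastigotes per well / Schedule: ≥90 h infection period, 3 h prior cell attachment / Measured by: GalScreen luminescence, 60 min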
CSC inhib = cancer stem cell viability inhibitors, primary screen, luminescence; actives 1.1% (n = 300,000); cancer stem cell-like cells viability; AID 2717, 2010; inhibition, % at 7.5 µM; in the data active = inhibition above about 75%; inconclusive = no clear call, values can overlap the other calls; tested in HMLE shEcad cells
Mdm2 MdmX PPI = inhibitors of human Mdm2-MdmX association, primary screen, cell-based, luminescence, split luciferase, SaOS-2, uHTS. SaOS-2 split-luciferase Mdm2/MdmX complementation. actives 3% (n = 330,000). inhibition, % at 8 µM. Protein Mdm4 (Homo sapiens) + E3 ubiquitin-protein ligase Mdm2 (Homo sapiens), …;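 active = inhibition of at least 50% at 8 µM in the primary screen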
Target sequence (O15151 whole entry, looked up): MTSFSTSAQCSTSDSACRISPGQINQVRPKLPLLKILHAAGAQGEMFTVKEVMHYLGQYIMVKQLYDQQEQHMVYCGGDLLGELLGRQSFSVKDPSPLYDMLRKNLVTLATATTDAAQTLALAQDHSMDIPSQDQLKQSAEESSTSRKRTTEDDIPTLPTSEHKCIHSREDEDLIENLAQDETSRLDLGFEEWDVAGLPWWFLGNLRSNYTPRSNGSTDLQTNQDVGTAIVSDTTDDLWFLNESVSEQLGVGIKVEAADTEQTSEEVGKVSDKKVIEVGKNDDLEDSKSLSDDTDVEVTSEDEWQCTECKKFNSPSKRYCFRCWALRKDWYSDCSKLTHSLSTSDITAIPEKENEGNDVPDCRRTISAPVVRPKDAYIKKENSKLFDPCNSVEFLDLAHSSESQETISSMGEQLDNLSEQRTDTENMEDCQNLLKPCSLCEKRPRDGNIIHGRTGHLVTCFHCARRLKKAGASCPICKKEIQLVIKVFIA
Target sequence (Q00987 whole entry, looked up): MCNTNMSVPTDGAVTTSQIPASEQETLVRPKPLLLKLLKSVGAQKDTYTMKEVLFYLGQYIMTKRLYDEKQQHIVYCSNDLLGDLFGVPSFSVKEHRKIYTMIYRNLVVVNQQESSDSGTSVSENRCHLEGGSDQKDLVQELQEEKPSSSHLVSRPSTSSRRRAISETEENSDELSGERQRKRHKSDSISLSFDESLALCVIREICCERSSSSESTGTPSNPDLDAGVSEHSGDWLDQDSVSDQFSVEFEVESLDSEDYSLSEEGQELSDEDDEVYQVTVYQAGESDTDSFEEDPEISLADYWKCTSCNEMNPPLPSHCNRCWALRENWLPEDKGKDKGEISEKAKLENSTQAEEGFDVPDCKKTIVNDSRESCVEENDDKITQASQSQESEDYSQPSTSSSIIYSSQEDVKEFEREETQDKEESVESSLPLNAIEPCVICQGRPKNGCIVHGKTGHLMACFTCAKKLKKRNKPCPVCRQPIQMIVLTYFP
SKKanGAS inh = S. pyogenes SKKanGAS growth inhibitors in kanamycin, primary screen, streptokinase expression inhibitor project, SKKanGAS strain, BacTiter-Glo luminescence. actives 1.3% (n = 300,000). 6 h. inhibition, % at 7.5 µM;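 active = mean replicate score, as percent of positive control median, at least 50; inconclusive = mean below 50 but one replicate at or above 50; inactive = mean and every replicate below 50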;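 also: strain carries kanamycin resistance gene driven by streptokinase promoter and grows in 40 µg/ml kanamycin; loss of luminescence reflects streptokinase promoter inhibition or plain growth inhibition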
aSyn UTR inh = MLPCN primary screen, SNCA 5' untranslated region; alpha-synuclein 5'UTR reporter, inhibitor activity; inhibition, % (tested at 7.5 µM); actives 0.82% (n = 300,000); AID 1813, 2009; in the data active = inhibition above about 60%; inconclusive = no clear call, values can overlap the other calls;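 also: H4 neuroglioblastoma cells stably carrying SNCA 5'UTR luciferase fusion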
Mdm2 MdmX conf = Mdm2-MdmX complex disruptors, retested hits, confirmation, luminescence, single concentration. shares compounds with Mdm2 MdmX PPI. Mdm2-MdmX binding, luminescent assay. inhibition, % at 8 µM. actives 55% (n = 10,000). AID 489028, 2010; in the data active = inhibition above about 40%
FLuc counter = full-length luciferase signal inhibition, confirmation, counter-screen for Mdm2/MdmX interaction inhibitor project, cell-based, single concentration, SaOS-2; inhibition, % at 8 µM; shares compounds with Mdm2 MdmX PPI; actives 77% (n = 6,200); SaOS-2 full-length luciferase counterscreen, luminescence;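 active = mean inhibition at 8 µM reaching about 37%, which flags the compound as non-specific, limit read from the data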;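 also: p53-null SaOS-2 cells with luciferase driven by a doxycycline-inducible promoter; compound on cells about two nights before reading with doxycycline added after day one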
Large screens that a line does not name were inactive (follow-up assays come after a bar, where shown).

O=C(/C=C/Nc1ccc(Br)cn1)c1cccc(OC(F)F)c1	none (no result: T cruzi repl, SKKanGAS inh, aSyn UTR inh)
COc1ccc(CN(C)C(=O)c2[nH]c(C)c(C(C)=O)c2C)cc1F	none
C[C@@H]1C(c2cccc(Cl)c2)=NN(c2ccc(Br)cc2)[C@H]1C(=O)N1CCOC1=O	none (no result: T cruzi repl, CSC inhib, SKKanGAS inh, aSyn UTR inh)
Cc1nn(CC(=O)NCCCN2CCC(Cc3ccccc3)CC2)c(=O)c2cc(-c3ccccc3)nn12	Mdm2 MdmX PPI 95.6 | Mdm2 MdmX conf 68.5 | FLuc counter 41.0
CN(c1ccccc1)S(=O)(=O)c1ccc(NC(=O)c2ccc(-c3ccccc3)cc2)cc1	none
O=C(Nc1ccc(Oc2ccc(NC(=O)Nc3ccc([N+](=O)[O-])cc3)cc2)cc1)Nc1ccc([N+](=O)[O-])cc1	T cruzi repl 66.9, Mdm2 MdmX PPI 95.2, aSyn UTR inh 90.7 | Mdm2 MdmX conf 66.4 | FLuc counter 76.0
CC(C(=O)NCCc1ccc(Cl)cc1)n1c(=O)c2cccn2c2cccnc21 (configuration not stated)	none
CCOc1ccc(C(Nc2cccnc2)c2cc(Cl)c3cccnc3c2O)cc1 (configuration not stated)	Mdm2 MdmX PPI 64, aSyn UTR inh 67 (no result: SKKanGAS inh) | Mdm2 MdmX conf 65 | FLuc counter 43
CC(C)Cn1c(N)c(C(=O)COC(=O)c2ccc(O)cc2O)c(=O)n(C)c1=O	none
CCOc1ccc(NC(=O)c2cc(OC)nc3ccccc23)cc1	Mdm2 MdmX PPI 63, aSyn UTR inh 83 | Mdm2 MdmX conf 59 | FLuc counter 71
COc1ccc(C(=O)c2c(C(F)(F)F)oc3c2C(=O)c2ccccc2C3=O)cc1	T cruzi repl inconclusive, CSC inhib 105.8, Mdm2 MdmX PPI 78.0, SKKanGAS inh 97.0, aSyn UTR inh 109.0 | Mdm2 MdmX conf 66.2 | FLuc counter 53.7
Cc1ccc(S(=O)(=O)N2CCOCC2)cc1NC(=O)COC(=O)C1=COCCO1	none
COc1cc(/C=N/NC(N)=O)ccc1OCC(=O)Nc1cc(C)c(C)cc1Br	Mdm2 MdmX PPI 81 | Mdm2 MdmX conf 50 | FLuc counter 106
COCCCNc1nc(CC(C)C)nc2c1nnn2Cc1ccccc1	none
COc1ccc(OC)c(/C=C/c2ccc3cccc(O)c3n2)c1	T cruzi repl 60.6, Mdm2 MdmX PPI 93.1, SKKanGAS inh 89.7 | Mdm2 MdmX conf inactive
O=S(=O)(Nc1ccc(-n2cnnn2)cc1)c1ccc(Cl)s1	none (no result: T cruzi repl, CSC inhib, SKKanGAS inh, aSyn UTR inh)
O=C(NNc1c2ccccc2nc2ccccc12)c1ccc(Cl)cc1	Mdm2 MdmX PPI 87 | Mdm2 MdmX conf 67 | FLuc counter 43
CCOC(=O)NS(=O)(=O)c1ccc(CCNC(=O)c2cc(C)on2)cc1	none
Cc1cc(C)nc(NC(=O)c2ccc3c(c2)OCO3)c1	none
CN(C)c1ccc(-n2cccc2/C=C/[N+](=O)[O-])cc1	CSC inhib 87, Mdm2 MdmX PPI 65 | Mdm2 MdmX conf inactive
N#Cc1c(N2CCCCC2)nc(N2CCCCC2)c2c1CCN(Cc1ccccc1)C2	T cruzi repl 56, Mdm2 MdmX PPI 53 | Mdm2 MdmX conf inactive
O=C1/C(=C/c2cccs2)SC(=S)N1CC(=O)N1CCCCC1CCO (configuration not stated)	none
CCOc1ccc(Oc2ccc(NS(=O)(=O)c3cc(C(=O)O)ccc3Cl)cc2)cc1	none (no result: T cruzi repl, SKKanGAS inh, aSyn UTR inh)
O=C(COC(=O)/C=C/c1ccccc1)Nc1ccc(Cl)cn1	none (no result: CSC inhib)
COc1ccc(OC)c(S(=O)(=O)Nc2cc(OC)c(Cl)cc2OC)c1	none
COc1ccc(NS(=O)(=O)c2cc(NC(=O)/C=C/c3cccs3)ccc2N2CCOCC2)cc1	Mdm2 MdmX PPI 53.1 | Mdm2 MdmX conf inactive
COC(=O)[C@@]12CCCCN1[C@H](c1ccc(-c3cccc(Cl)c3)c(OC)c1)[C@H]1C(=O)N(C)C(=O)[C@H]12	none
CCNC(=O)NC1(C(=O)Nc2ccc3c(c2)OCCO3)CCCCC1	none
Cc1[nH]c2ccccc2c1/C=N/Nc1nc(Nc2ccc(F)cc2)nc(N2CCOCC2)n1	Mdm2 MdmX PPI 87 (no result: T cruzi repl, aSyn UTR inh) | Mdm2 MdmX conf inactive | FLuc counter 101
COc1ccc(CNCCC2(Cc3ccccc3)CC(C)N(C)CC2C)cc1OC (configuration not stated)	Mdm2 MdmX PPI 61.4 | Mdm2 MdmX conf inactive
OC(CNCC(c1ccc(Cl)cc1Cl)c1c[nH]c2ccccc12)c1ccccc1 (configuration not stated)	T cruzi repl 82, CSC inhib 104, Mdm2 MdmX PPI 97, SKKanGAS inh 80 | Mdm2 MdmX conf 80 | FLuc counter 46
COc1ccc(-c2nn(CCC#N)cc2C(=O)Nc2cccc(C(=O)O)c2)cc1OC	none
Cn1c(/C=C/c2ccc(Br)cc2)c([N+](=O)[O-])c(=O)n(C)c1=O	Mdm2 MdmX PPI 84.3 | Mdm2 MdmX conf 52.2 | FLuc counter inactive
CCC(=NCCc1c(C)[nH]c2ccc(OC(F)(F)F)cc12)C1=C(O)CC(c2ccccc2)CC1=O (configuration not stated)	Mdm2 MdmX PPI 66, aSyn UTR inh 107 | Mdm2 MdmX conf 64 | FLuc counter 73
Cc1cc(C)c2c(N)c(C(=O)Nc3c(C)n(C)n(-c4ccccc4)c3=O)sc2n1	none
COCCn1c(-c2ccc3ccccc3c2)nc2c1c(=O)[nH]c(=O)n2CC(C)C	none
CCC1CN(S(=O)(=O)c2cc(-c3cc(C)no3)ccc2OC)c2cc(C)ccc2O1 (configuration not stated)	none
CCN(CC)c1nc(Nc2ccccc2)nc(Oc2ccc(=O)[nH]n2)n1	none
COC(=O)CSC1=C(C#N)C(c2ccc(C)o2)CC(=O)N1 (configuration not stated)	Mdm2 MdmX PPI 58 | Mdm2 MdmX conf 47 | FLuc counter 73
CC1C/C(=C/c2ccncc2)C(=O)/C(=C/c2ccncc2)C1 (configuration not stated)	CSC inhib 77, Mdm2 MdmX PPI 99 | Mdm2 MdmX conf 99 | FLuc counter 51
CN(C)CCCN(C(=O)CCSc1ccccc1)c1nc2cc3c(cc2s1)OCO3	Mdm2 MdmX PPI 53.1 | Mdm2 MdmX conf inactive
Cc1ccc(NC(=O)c2nc(S(=O)(=O)Cc3ccccc3)ncc2Cl)cc1	CSC inhib 104, Mdm2 MdmX PPI 82 | Mdm2 MdmX conf 63 | FLuc counter 51
CC1=C(/C=C/C(C)=C/C=C/C(C)=C\C(=O)O)C(C)(C)CCC1	Mdm2 MdmX PPI 60 | Mdm2 MdmX conf 49 | FLuc counter 45
COc1ccc(/C=C2\SC(=S)N(CC(=O)NC3C=CS(=O)(=O)C3)C2=O)cc1 (configuration not stated)	none
COc1cc(C(=O)Oc2ccccc2/C=N/NC(=O)c2ccc(Cl)cc2Cl)cc(OC)c1OC	Mdm2 MdmX PPI 55.8 | Mdm2 MdmX conf inactive
CCN(CCCNC(=O)c1cc2c(-c3cccc(OC)c3)nn(C)c2s1)Cc1ccccc1	Mdm2 MdmX PPI 55.1 | Mdm2 MdmX conf inactive
N#Cc1c(-c2ccccc2)nc2n(c1=O)CCS2	none
